An excerpt weighted towards active compounds, which were near 3.7% of everything screened.
KCNK9 block – inhibitors of human KCNK9 two-pore domain potassium channel; Q9NPC2; HEK293 KCNK9, FluxOR thallium flux fluorescence; hits give low values; B-score at 10 µM; 1.2% of 310,000 active; AID 488922;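 active means ratio B-score over 3 SD below the library mean, with starting fluorescence within 5 SD of its mean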;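 further: negative B-score means less thallium flux so channel inhibition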
KCNQ1 inh – human KCNQ1 channel inhibition; P51787; CHO-K1 KCNQ1, FluxOR thallium flux fluorescence; hits give high values; B-score at 10 µM; 1.3% of 310,000 active;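 active means compounds whose thallium flux B-score, printed positive for inhibition, exceeds three library SD while starting fluorescence stays within three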;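 further: channel opened by potassium depolarization with thallium stimulus after 20 min compound exposure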
hERG protect – hERG (human) protection from proarrhythmic block | activation (rescue from dofetilide block), less the hit threshold, % at 10 µM | Q12809 | CHO-hERG, FluxOR thallium flux, dofetilide IC70 present | 0.51% of 310,000 active;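 active means activation above the mean of controls blocked by dofetilide plus 5 SD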;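 further: thallium influx through hERG after potassium depolarization seen as dye fluorescence rise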
KCNQ1 pot – potentiates or activates the human KCNQ1 potassium channel | P51787 | CHO-K1 KCNQ1, thallium flux FluxOR fluorescence; hits give high values | 0.35% of 310,000 active | B-score at 10 µM;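 active means fluorescence ratio B-score, a plate-corrected score, at least three library SD, with initial intensity B-score within 5 SD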
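System: Stable KCNQ1 CHO-K1 line | Incubation: 90 min dye loading and 20 min compound exposure, both at room temperature | Measure: Ratio B score | Medium: Assay buffer for compound exposure, DMSO matched across wells | Compound dosing: Single-concentration screen | Probe or stimulus: K+/Tl+ depolarizing stimulus | Measured by: Kinetic FluxOR fluorescence, 10 s baseline plus 110 s post-stimulus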
Kir21 block – Kir2.1 (mouse) channel inhibition. B-score at 10 µM. HEK293-Kir2.1, FluxOR thallium flux fluorescence; hits give low values. 0.85% of 310,000 active. P35561;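 active means fluorescence ratio B-score at or below minus 3 SD of library scores, with starting-brightness B-score within 2 SD, cut at about -4.2 in these data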;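 further: channel flux triggered by added potassium and thallium sulfate stimulus; B-score of peak minus minimum fluorescence over baseline after thallium stimulus; more negative B-score means stronger Kir2.1 block with less thallium influx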
Target sequence (P35561 whole entry, looked up): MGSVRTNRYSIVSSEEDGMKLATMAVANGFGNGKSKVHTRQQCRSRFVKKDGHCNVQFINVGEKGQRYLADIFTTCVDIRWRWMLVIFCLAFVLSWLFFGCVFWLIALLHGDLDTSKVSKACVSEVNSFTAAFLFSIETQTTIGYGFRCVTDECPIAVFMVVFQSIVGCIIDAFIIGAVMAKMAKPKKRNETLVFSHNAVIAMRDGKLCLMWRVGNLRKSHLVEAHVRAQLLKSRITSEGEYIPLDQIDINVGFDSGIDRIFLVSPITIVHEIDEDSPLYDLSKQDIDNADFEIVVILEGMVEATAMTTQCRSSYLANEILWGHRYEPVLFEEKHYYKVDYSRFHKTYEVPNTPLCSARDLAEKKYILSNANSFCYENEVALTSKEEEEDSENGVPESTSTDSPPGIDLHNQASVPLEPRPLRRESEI
KCNK3 block – human KCNK3 channel inhibition, primary screen; CHO-KCNK3 thallium flux, FluxOR fluorescence; hits give low values; B-score at 10 µM; 0.84% of 340,000 active;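 active means B-score under library mean minus 4 SD, starting fluorescence ratio at most library mean plus 5 SD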;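 further: more negative B-score means stronger inhibition of thallium flux through KCNK3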
Of the large screens only hits and unclear results are named; the others gave an inactive call.

COC(=O)Oc1c(Br)c(=O)oc2ccccc12	Kir21 block -4.8
O=C(Nc1ccccc1)Nc1ccc(O)c2ccccc12	KCNQ1 inh 6
OC(CNCC1CCCO1)Cn1c2ccc(Cl)cc2c2cc(Cl)ccc21 (centres undefined)	Kir21 block -5.4
CC1=C(C(=O)Nc2ccc(CC(=O)NCc3ccccc3C)cc2)SCCO1	none
N#Cc1nc(-c2ccccc2)oc1NCc1ccco1	none
CSC(=S)N/N=C/c1ccc(Br)cc1	hERG protect 18.6, KCNQ1 pot 41
CCOC(=O)c1c(NC(=O)CSc2nnc(-c3c[nH]c4ccccc34)n2CCOC)sc2c1CCCCC2	none
CCn1c(CCNC(=O)c2ccc(OC)cc2)nnc1SCc1ccc(Cl)c(Cl)c1	Kir21 block -6.45
CC(=O)N1c2ccccc2C(C)CC12CCCCC2 (centres undefined)	Kir21 block -4.7
O=C(Nc1ccc(Cl)cc1)C(Cl)C(=O)c1ccccc1 (centres undefined)	KCNQ1 pot 10, Kir21 block -10.8
NC(CCCCc1ccccc1)c1cccc2ccccc12 (centres undefined)	Kir21 block -11 (no result: KCNK3 block)
COc1ccc(N2CCN(C(=O)CSc3nc(C)cs3)CC2)cc1	none
COc1cc(/C=C(/C#N)C(=O)Nc2ccccc2)c(Br)cc1OCc1ccc(C(=O)O)cc1	none
COc1cc(C(=O)N2c3ccccc3CCC2C)cc(OC)c1OC (centres undefined)	none
CC1CCCC(C)N1C(=O)CSc1nnc(COc2ccccc2)n1-c1ccccc1 (centres undefined)	none
CCn1nc(C(=O)OCC(=O)Nc2nc(-c3ccc(OC)cc3)cs2)c2ccccc2c1=O	none
O=c1c(Cc2ccc(Cl)cc2)c(O)ccn1Cc1ccccc1	none
CCCCOc1ccccc1NC(=O)Cn1c(-c2nonc2N)nc2ccccc21	KCNK3 block -8.84
Cc1ccc(C(C)C)cc1NC(=O)Nc1ccc([N+](=O)[O-])cc1	KCNQ1 inh 7
N#Cc1nc(NCC(F)F)nc(Nc2cc(F)cc(F)c2)n1	none (no result: KCNK9 block, KCNQ1 inh, hERG protect, KCNQ1 pot, Kir21 block)
CCCC1CC(C)(c2csc(Nc3ccc(OCC)cc3)n2)OC1=O (centres undefined)	KCNK9 block -7.7
CCC(=O)Nc1c(C#N)c2nc3ccccc3nc2n1-c1ccc(C)cc1	none (no result: KCNK9 block, KCNQ1 inh, hERG protect, KCNQ1 pot, Kir21 block)
O=C(O)c1ccccc1C(=O)Nc1ccc(Oc2cccc3ccccc23)cc1	none
Cc1cccc(CNc2ccc(S(=O)(=O)N3CCCCC3)cc2)c1	KCNK3 block -9.88 (no result: KCNK9 block, KCNQ1 inh, hERG protect, KCNQ1 pot, Kir21 block)
CCOC(=O)c1c(N2C(=O)Nc3ccccc3N2O)n[nH]c1-c1cccc(Cl)c1	hERG protect 11, KCNQ1 pot 36
Cc1ccc(NC(C(=O)c2ccccc2)c2ccccc2)cc1 (centres undefined)	none (no result: KCNK9 block, KCNQ1 inh, hERG protect, KCNQ1 pot, Kir21 block)
COc1ccc2oc(C(=O)N3CCN(c4ncccn4)CC3)c(C)c2c1	none
CC1CCc2cc(F)ccc2N1S(=O)(=O)c1ccc(F)cc1 (centres undefined)	Kir21 block -4.3
C/C(=N\NC(=O)c1ccccc1O)c1ccc(Br)s1	hERG protect 5.4
CCCCN(C(=O)CCC(=O)Nc1cc(C)on1)C(C(=O)NC1CCCC1)c1cccc(OC)c1 (centres undefined)	none
COC(=O)C(C(=O)OC)c1ccc(-n2cccc2)cc1	none
O=C(COC(=O)/C=C/c1ccc(F)cc1)NCc1ccco1	hERG protect 39
COc1ccc(N2CCN(C(=O)c3oc4c(c3C)C(=O)CCC4)CC2)cc1	none
CC(C)(C)n1nnnc1C(c1cccs1)N(Cc1cccnc1)Cc1ccco1 (centres undefined)	KCNK9 block -7.2
Cc1csc(Sc2ccc([N+](=O)[O-])cc2C(=O)OCC(=O)NC2CCCC(C)C2C)n1 (centres undefined)	none
CC(Cc1ccc(O)c(O)c1)C(C)Cc1ccc(O)c(O)c1 (centres undefined)	Kir21 block -11 (no result: KCNK3 block)
O=c1c2ccccc2[nH]c(=S)n1CCC1=CCCCC1	hERG protect 10.6, KCNQ1 pot 26
CCOc1cc(CNCCO)cc(Br)c1OCc1ccccc1Cl	Kir21 block -8.98
Cc1sc2ncnc(N3CCC(C)CC3)c2c1C	none
N#Cc1nc(-c2ccccc2Cl)oc1NCc1ccco1	KCNK9 block -7.5
CN(C)c1ccc(/C=C(\C#N)C(=O)NCc2ccco2)cc1	none (no result: KCNK3 block)
CS(=O)(=O)c1ccc2nc(NC(=O)c3ccco3)sc2c1	none
Cc1nc2c(ccc3nc(NC(=O)Cc4cccc5ccccc45)sc32)s1	none
